From article PMC9862713 (Bioorganic & Medicinal Chemistry, 2023) come the findings set out here.

For one series, the system named is HEK-293. Put plainly: MTT cell viability / cytotoxicity assay. Type of series: cell-based, Human. The settings on record: 24 and 48 h, concentrations up to 100 µM. Put shortly: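 HEK-293 cells kept in DMEM with 2 mM L-glutamine, 10% heat-inactivated FBS and 1% pen/strep at 37 °C, 5% CO2. Seeded at 10,000 cells/well; compound or DMSO vehicle (0.5% final) added 24 h later, 24 or 48 h exposure. MTT 0.5 mg/ml final for 2 h at 37 °C, ethanol solubilisation, A570 (ref 650 nm). Eight serial dilutions in triplicate, sigmoidal dose–response fit; mean ± SD, three independent experiments.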

The nature of series [1]: Aqueous kinetic solubility in PBS pH 7.4. The settings on record: for solubility kinetic at 24 h: phosphate buffered saline (PBS), pH 7.4, Kinetic solubility Sk. Type of series: physicochemical.
Another series deals with SARS-CoV-2 RdRp (Severe acute respiratory syndrome coronavirus 2, UniProt P0DTD1). Description: RdRp enzymatic assay. It counts as biochemical.
Setting [2] is: PBS pH 7.4, 25 °C, 24 h, target 250 µM, 2.5 % DMSO.

≈ marks a conversion by molar mass, not a printed value. Entries after “also recorded” stand apart in the source; their conditions may differ.

With `CCCCOc1c(-c2ccc(O)c(O)c2)oc2cc(O)cc(O)c2c1=O` [Compound 4], the “Cytotoxicity on HEK-293” value in the series with HEK-293 is recorded as “no cytotoxicity effects; also recorded: did not appear to be cytotoxic”.

`O=c1c(OCCO)c(-c2ccc(O)c(O)c2)oc2cc(O)cc(O)c12` [Compound 5]: the “Cytotoxicity on HEK-293” value in the series on HEK-293 was “no cytotoxicity effects; also recorded: did not appear to be cytotoxic”.

For `O=c1c(OCCCO)c(-c2ccc(O)c(O)c2)oc2cc(O)cc(O)c12` [Compound 6], the “Cytotoxicity on HEK-293” value with HEK-293 is “did not appear to be cytotoxic; also recorded: no cytotoxicity”. For the same compound, the “Kinetic solubility Sk” value in series [1] (setting [2]) stood at 231 µM.

As to `O=c1cc(Cc2ccc(O)c(O)c2)oc2cccc(O)c12` [Compound 7], the “Improvement of kinetic solubility” value in series [1] (compared to the hits (luteolin, quercetin)) was 3 to 4 fold.

As to `CC(c1ccc(O)c(O)c1)c1cc(=O)c2c(O)cccc2o1` (stereo not drawn) [Compound 8], the “Cytotoxicity on HEK-293” value in the series on HEK-293 is recorded as “no cytotoxicity effects; also recorded: did not appear to be cytotoxic”.

For `O=c1cc(C(CCCC(F)(F)F)c2ccc(O)c(O)c2)oc2cccc(O)c12` (stereo not drawn) [Compound 10], on SARS-CoV-2 RdRp (enzymatic assay, 37 °C, 60 min, duplicate), the “IC50 against SARS-CoV-2 RdRp” value is “no inhibition”.

A word on the solubility (kinetic): it is the concentration staying in solution when a stock, usually in DMSO, is diluted into the medium. Consider `O=c1cc(/C=C/c2ccc(O)c(O)c2)oc2cccc(O)c12` [Compound 12], for which the solubility (kinetic) at 24 h in series [1] (setting [2]) is 1 µM (≈ 0.296 µg/mL).

Consider `O=C(Oc1ccc(O)c(O)c1)c1cc(=O)c2c(O)cccc2o1` [Compound 14], for which the “Increase of activity (IC50 ratio)” value on SARS-CoV-2 RdRp (compared to 12 and 13) was “about 4 fold”. The compound also displayed a kinetic solubility at 24 h in series [1] (setting [2]) of 1 µM (≈ 0.314 µg/mL).

On to `O=C(OCCc1ccc(O)c(O)c1)c1cc(=O)c2c(O)cccc2o1` [Compound 15], for which, at SARS-CoV-2 RdRp (compared to the rigid ester 14), the “Drop of potency (IC50 ratio)” value was found to be 22 fold.

`O=C(NCCNC(=S)Nc1ccc(O)c(O)c1)c1cc(=O)c2c(O)cccc2o1` [Compound 17] showed a solubility (kinetic) at 24 h in series [1] (setting [2]) of 1 µM (≈ 0.415 µg/mL).
